Laboratory results reported in ChEMBL document CHEMBL1240362, “Intrapulmonary pharmacokinetics of S-013420, a novel bicyclolide antibacterial, in healthy Japanese subjects” (Antimicrob Agents Chemother, 2010).
Converted amounts (≈) assume the structure as drawn.

Assays:
[1] = Ratio of drug level in epithelial lining fluid to plasma in healthy human at 400 mg, po administered as single dose after 10 hrs
[2] = Drug level in alveolar macrophages of healthy human at […], po administered as single dose after 10 hrs; type: ADME, organism-based, Macrophage; parameters: route oral; conditions: read-out: Drug uptake
Method in brief: (§1)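 One oral 400 mg suspension dose; four volunteers lavaged at each time (2-24 h). Cell pellet from the pooled 2nd-4th aspirates was counted (hemocytometer, stained cytospin differential). Drug in cell suspension measured by HPLC, divided by AM volume assuming 2.42 μl/10^6 cells. Cmax and Tmax are model-independent, based on mean concentrations at each time.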

[3] = Tmax in epithelial lining fluid of healthy human at 400 mg, po administered as single dose
[4] = Drug level in epithelial lining fluid of healthy human at […], po administered as single dose after 12 hrs; type: ADME, organism-based; parameters: route oral; conditions: read-out: Drug uptake
Method in brief: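 Four healthy male volunteers per BAL time (2-24 h) after one oral 400 mg suspension dose. Single bronchoscopic lavage; first aliquot discarded, next three pooled. Supernatant separated at 400 × g, 5 min, 4°C, and drug assayed by LC/MS/MS. ELF level = CBAL × urea plasma/urea BAL, with urea corrected for blood contamination via RBC ratio. PK parameters are model-independent, based on the mean concentration at each time.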

Homo sapiens [5] = assay: Toxicity in healthy human assessed as eosinophil count in bronchoalveolar fluid at 400 mg, po administered as single dose after 12 hrs; conditions: in vivo
[6] = Ratio of epithelial lining fluid AUC (0 to 24 hrs) to plasma AUC (0 to 24 hrs) in healthy human at 400 mg, po administered as single dose
Homo sapiens [7] = assay: Toxicity in healthy human assessed as eosinophil count in bronchoalveolar fluid at 400 mg, po administered as single dose after 10 hrs; conditions: in vivo
[8] = Plasma concentration in healthy human at […], po after 8 hrs; type: ADME, organism-based; parameters: route oral
Method in brief: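 Healthy nonsmoking Japanese men, 20-45 y, given one oral 400 mg suspension dose. Blood drawn at 0-72 h, spun at 1,600 × g for 10 min at 4°C, plasma kept at −20°C. Drug measured by validated LC/MS/MS, linear 0.005-5 μg/ml. Values are mean ± SD, n = 28. Cmax, Tmax and t1/2,z are model-independent; AUC0-24 by trapezoidal method.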

[9] = Ratio of AUC (0 to 24 hrs) in plasma of healthy human to MIC90 for Streptococcus pneumoniae; type: functional
Homo sapiens [10] = assay: Toxicity in healthy human assessed as lymphocytes count in bronchoalveolar fluid at […], po administered as single dose after 12 hrs; type: organism-based, Lung; parameters: route oral; conditions: in vivo
Method in brief: (§2)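 Healthy Japanese male never-smokers, aged 20 to 45 years with normal BMI, got one open-label oral 400 mg suspension dose. Four subjects per time group had one fiber-optic bronchoscopic BAL at the assigned post-dose time. The first aliquot was discarded and the last three were pooled. BAL fluid was held on ice and spun at 400 × g for 5 min at 4°C. Pellet cells were counted by hemocytometer, with a differential count on a stained cytocentrifuge preparation.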

Homo sapiens [11] = assay: Toxicity in healthy human assessed as other cellular fractions in bronchoalveolar fluid at […], po administered as single dose after 24 hrs; type: organism-based, Lung; parameters: route oral; conditions: in vivo
Method in brief: as §2

[12] = Ratio of AUC (0 to 24 hrs) in […] healthy epithelial lining fluid to MIC90 for Haemophilus influenzae; type: functional
Moraxella catarrhalis = assay: Antimicrobial activity against Moraxella catarrhalis; type: functional
Homo sapiens [13] = assay: Toxicity in healthy human assessed as neutrophil count in bronchoalveolar fluid at […], po administered as single dose after 12 hrs; type: organism-based, Lung; parameters: route oral; conditions: in vivo
Method in brief: as §2

[14] = Drug level in alveolar macrophages of healthy human at […], po administered as single dose after 24 hrs; type: ADME, organism-based, Macrophage; parameters: route oral; conditions: read-out: Drug uptake
Method in brief: as §1

[15] = Ratio of AUC (0 to 24 hrs) in […] healthy epithelial lining fluid to MIC90 for Streptococcus pneumoniae; type: functional
Homo sapiens [16] = assay: Toxicity in healthy human assessed as lymphocytes count in bronchoalveolar fluid at […], po administered as single dose after 8 hrs; type: organism-based, Lung; parameters: route oral; conditions: in vivo
Method in brief: as §2

[17] = Ratio of AUC (0 to 24 hrs) in plasma of healthy human to MIC90 for Moraxella catarrhalis; type: functional
[18] = AUC (0 to 24 hrs) in alveolar macrophages of healthy human at 400 mg, po administered as single dose by linear trapezoidal method
[19] = Ratio of drug level in alveolar macrophages to plasma in healthy human at 400 mg, po administered as single dose after 8 hrs

CC[C@H]1OC(=O)[C@H](C)C(=O)[C@H](C)[C@@H](O[C@@H]2O[C@H](C)C[C@H](N(C)C)[C@H]2O)[C@@]2(C)C[C@@H](C)/C(=N\C(C)=O)[C@H](C)[C@@H](OC/C(=N\OCc3ccc(-n4cccn4)nc3)CO2)[C@]1(C)O [MODITHROMYCIN]
Kp at 10 h [1]: 23.2 | concentration at 10 h [2]: 108000 ng/mL | Tmax [3]: 2 h | concentration at 12 h [4]: 5800 ng/mL | Activity (Homo sapiens [5]): 0.9% | Kp [6]: 20.3 | Activity (Homo sapiens [7]): 0.1% | concentration at 8 h [8]: 441 ng/mL | RatioAUC/MIC [9]: 83.6 | Activity (Homo sapiens [10]): 13.3% | Activity (Homo sapiens [11]): 0% | RatioAUC/MIC [12]: 26.6 | MIC90 (Moraxella catarrhalis): 0.5 µg/mL (≈ 0.595 µM) | Activity (Homo sapiens [13]): 0% | concentration at 24 h [14]: 68000 ng/mL | RatioAUC/MIC [15]: 1699.2 | Activity (Homo sapiens [16]): 9.3% | RatioAUC/MIC [17]: 20.9 | AUC(0-t) at 24 h [18]: 2560 µg·h/mL | Kp at 8 h [19]: 283
